Screening results as filed in PubChem.
Rows were chosen to be rich in hits. Some 2.1% of all compounds tested hit in one or more screens of this group.
GSK3beta inhib = human GSK3beta kinase inhibition; P49841; GST-GSK3beta kinase, ADP-Glo luminescence, 60 min; stronger effect = lower value; activity score (negative = inhibition), % at 10 µM; actives 0.038% (n = 300,000); AID 2097;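 active means more than half of replicate wells score below -50%, meaning over 50% inhibition versus plate controls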;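 further: 0% = median DMSO wells and -100% = median GW8510 positive control wells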
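Test system: GST-fused GSK3beta enzyme, cell-free | Quantity: 1.6 ng GST-GSK3beta enzyme per well | Reagent: 25 µM ATP with peptide substrate | Schedule: 60 min enzyme reaction, room temperature | Signal: Luminescent ADP-Glo measurement of ADP formed | Read-out basis: Score relative to plate controls | Control set: DMSO and 20 µM GW8510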
GSK3 alpha inh = inhibitors of human GSK-3 alpha kinase; inhibition, % at 10 µM; ADP-Glo luminescence, 60 min; AID 2650; actives 0.1% (n = 320,000); P49840;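 active means more than half of replicates show inhibition above 20%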;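 further: GST-tagged GSK-3 alpha with peptide substrate and 25 µM ATP; 0% = DMSO neutral wells and 100% = GW8510 positive control wells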
Target sequence (P49840 whole entry, looked up): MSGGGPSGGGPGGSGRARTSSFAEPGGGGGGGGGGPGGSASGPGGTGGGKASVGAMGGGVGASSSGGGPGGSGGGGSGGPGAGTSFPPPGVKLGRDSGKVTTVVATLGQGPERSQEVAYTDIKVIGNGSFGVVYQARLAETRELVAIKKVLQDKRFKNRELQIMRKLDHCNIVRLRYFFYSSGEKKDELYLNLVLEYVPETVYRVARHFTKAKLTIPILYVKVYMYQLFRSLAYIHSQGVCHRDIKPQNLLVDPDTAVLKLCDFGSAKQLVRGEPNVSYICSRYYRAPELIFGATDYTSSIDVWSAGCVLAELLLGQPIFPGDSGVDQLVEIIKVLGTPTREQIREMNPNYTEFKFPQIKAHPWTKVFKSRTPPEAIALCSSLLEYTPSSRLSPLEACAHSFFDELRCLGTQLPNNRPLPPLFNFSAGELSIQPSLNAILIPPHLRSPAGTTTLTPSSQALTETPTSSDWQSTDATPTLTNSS
STK33 kinase inh = blocks human STK33 kinase activity. Q9BYT3. purified STK33, MBP phosphorylation, ADP-Glo luminescence. inhibition, % at 10 µM. actives 0.073% (n = 320,000). AID 2661;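 active means inhibition at or above 25%, using the most active replicate where run in duplicate; inactive means inhibition below 25%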
MEKK2mut PB1 HTS = signal of MEK5 binding to mutant human MEKK2 PB1 domain; percent response, % at 10 µM; bead flow cytometry, Alexa488-MEK5 binding to MEKK2 mutant; actives 0.35% (n = 290,000); in the data active means percent response above about 24%, passing the limit was not always enough
MEKK3 PB1 HTS = raises or lowers MEK5 binding to the human MEKK3 PB1 domain | Q99759 | bead-based flow cytometry, Alexa488-MEK5 binding to MEKK3; actives lie on both sides; 0 = blocked by unlabeled MEK5, 100 = vehicle | binding response (% of control), % at 10 µM | actives 1.4% (n = 290,000) | AID 1529;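 active means binding response more than 3 SD above or below the average of its plate-row segment, actives on both sides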;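 further: Alexa488 bead fluorescence after subtracting the streptavidin-only scavenger bead signal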
MEKK2wt PB1 HTS = raises or lowers MEK5 binding to wildtype human MEKK2 PB1 domain; Q9Y2U5; AID 1531; binding response (% of control), % at 10 µM; bead flow cytometry, Alexa488-MEK5 binding to MEKK2 WT; actives lie on both sides; actives 1.1% (n = 290,000); in the data active means binding response below about 67% or above about 130%
MEKK2wt confirm = raises or lowers MEK5 binding to wildtype human MEKK2, retest; actives 2.4% (n = 5,900); shares compounds with MEKK3 PB1 HTS; bead flow cytometry, Alexa488-MEK5 binding to MEKK2 WT; actives lie on both sides; binding response (% of control), % at 10 µM; AID 1892; in the data active means binding response below about 16% or above about 210%; inactive means in between
MEKK2mut confirm = signal of MEK5 binding to mutant human MEKK2, retest; shares compounds with MEKK3 PB1 HTS; bead flow cytometry, Alexa488-MEK5 binding to MEKK2 mutant; percent response, % at 10 µM; actives 2% (n = 5,900); in the data active means percent response mostly above about 71%, no sharp cut-off; inactive means mostly below about 38%;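 further: higher means compound restores mutant binding toward wildtype level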
MEKK3-MEK5 inh = confirmation of inhibitors of MEK5 binding to human MEKK3; actives 1.8% (n = 5,900); bead flow cytometry, Alexa488-MEK5 binding to MEKK3; stronger effect = lower value; AID 1894; binding response (% of control), % at 10 µM; shares compounds with MEKK3 PB1 HTS;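 active means binding response below 72% of control, or above a set upper limit, though filed actives all read lower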;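 further: 100% = DMSO only wells and 0% = binding blocked by excess unlabeled MEK5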
An asterisk follows results filed as active; . = no result shown; [ ] = dose if it differs, or a comment.

SMILES	GSK3beta inhib	GSK3 alpha inh	STK33 kinase inh	MEKK2mut PB1 HTS	MEKK3 PB1 HTS	MEKK2wt PB1 HTS	MEKK2wt confirm	MEKK2mut confirm	MEKK3-MEK5 inh
CC1CC(C)CN(S(=O)(=O)c2ccc(Oc3ccc([N+](=O)[O-])cc3)cc2)C1 (stereo not given)	2	-3	-1	1	101	105	.	.	.
CC(C)C(=O)Nc1cccc(-c2csc(-c3ccccc3)n2)c1	4	-2	0	0	139*	110	95	-1	103
Cc1[nH]n(-c2ccc([N+](=O)[O-])cc2)c(=O)c1C=NCCc1c(C)[nH]c2ccccc12	-1	2	-1	0	133*	107	91	-7	86
Cc1oc2ccc(O)cc2c1C(=O)OC(C)C	-1	0	-1	4	80*[inhibitor]	107	97	-3	100
COc1ccc2c(c1)CCc1cn3nc(C)cc3nc1-2	-2	.	7	-90	8.0*[inhibitor]	104	96	-1	100
CCCCNc1c2c3c(cccc3n(C)c1=O)C(=O)c1ccccc1-2	3	0	-1	-21	74	41*[inhibitor]	72	-13	95
COc1ccccc1CNC(=O)c1cn(C)c2ccc(S(=O)(=O)N3CCCCC3)cc2c1=O	2	-5	0	192*	127	108	98	-8	99
CCOC(=O)[C@H]1[C@H]2COc3cc(OC)ccc3[C@@H]2N2C(=O)CN(Cc3ccc(C)cc3)C(=O)[C@@]12C	.	-3	-2	.	.	.	.	.	.
CC(C)c1nc2ccc(Br)cn2c1NC1CCCC1	2	0	2	49	129*	123	99	-2	100
Cc1cc(C)c2sc(N(CCCN(C)C)C(=O)CN3C(=O)c4ccccc4C3=O)nc2c1	-12	4	-3	82*	70*[inhibitor]	321*	156	37	115
CN(C)CCCOc1ccc2c(c1)Sc1ccccc1CC2=O	1	20	-2	0	96	109	.	.	.
O=C(/C=C/c1ccccc1)NC1CCS(=O)(=O)C1 (stereo not given)	0	-2	-3	0	72*[inhibitor]	95	99	-5	102
COc1ccc(/C=C(\C#N)C(=O)N=CN(C)C)cc1	0	.	0	-1	109	101	.	.	.
O=C(C[n+]1cc(-c2ccc(Cl)c(Cl)c2)n2c1CCC2)OCc1ccccc1	1	0	1	1	155*	123	109	3	97
Fc1ccc(-[n+]2nc(Nc3ccccc3)sc2-c2cccc(Cl)c2Cl)cc1	4	-1	0	23	105	128	.	.	.
COc1ccc(/C=N/Nc2cc(C)nc3ccc(OC)cc23)c(OC)c1	-17	15	3	180*	114	389*	282*	141*	118
COc1cccc(-n2c(SCC(=O)Nc3cc(C)on3)nc3ccccc3c2=O)c1	4	0	-2	0	99	96	.	.	.
CCCn1cc(CN2CCC(n3nccc3NC(=O)CCOc3ccccc3)CC2)c(C)n1	0	-1	-2	19	106	111	.	.	.
CC(=O)Nc1cccc2c1C(=O)N(c1cccc(OC(C)=O)c1)C2=O	3	1	0	-14	83	79	.	.	.
CCC1CCCCN1CCCNC(=O)C1CC(=O)N(CCc2ccccc2)C1 (stereo not given)	0	-2	0	5	101	107	.	.	.
CC12C=CC3(O1)C(C(=O)N(c1ccccc1)C3C(=O)NC1CCCC1)C2C(N)=O (stereo not given)	2	0	-1	-3	20*[inhibitor]	29*[inhibitor]	102	2	102
CCN1CCN(Cc2ccc(NC(=O)c3ccc(C)c(NC(=O)c4cccc5[nH]ccc45)c3)cc2C(F)(F)F)CC1	-2	-1	5	74*	106	124	187	55	100
COc1ccc(Cl)cc1NC(=O)NC(C)C	-5	0	-1	-13	47*[inhibitor]	54	100	-4	102
COc1ccc(OCC(O)CN2CCC(CN3C(=O)c4cccc5cccc(c45)C3=O)CC2)cc1 (stereo not given)	1	1	1	.	.	.	.	.	.
Cc1nc(NC(=O)c2ccccc2)sc1Cc1ccc2c(c1)OCO2	0	5	0	5	102	111	.	.	.
SMILES	GSK3beta inhib	GSK3 alpha inh	STK33 kinase inh	MEKK2mut PB1 HTS	MEKK3 PB1 HTS	MEKK2wt PB1 HTS	MEKK2wt confirm	MEKK2mut confirm	MEKK3-MEK5 inh
CC12CC(NC(=O)N1c1cccc(C(=O)Nc3ncn[nH]3)c1)c1ccccc1O2 (stereo not given)	0	-1	0	-4	94	94	.	.	.
COCCCNC(=O)c1ccc(Cn2c(=O)c3ccccc3n(CC(=O)NCc3ccco3)c2=O)cc1	3	-2	-1	-4	96	94	.	.	.
CCOC(=O)c1[nH]c2ccccc2c1NC(=O)C1CCCCC1	-1	-1	-1	-12	76*[inhibitor]	83	99	-4	101
COc1ccc(S(=O)(=O)N2CCCCC2)cc1NC(=O)CCCOc1ccc(C)cc1	.	0	-2	.	.	.	.	.	.
CS(=O)(=O)N1N=C(c2ccccc2)CC1c1ccc2c(c1)OCO2 (stereo not given)	-1	-3	1	.	20*[inhibitor]	.	67	-22	68*
CS(=O)(=O)N1CCN(c2ccc(NC(=O)c3cccnc3Cl)cc2)CC1	0	-3	0	-20	1.0*[inhibitor]	-3.0*[inhibitor]	96	-7	84
CCOC(=O)c1nc2ccccc2c(C)c1C	-8	-5	-1	7	99	103	.	.	.
C#CCOCCOCCOCCNc1nc(N2CCN(C(=O)C(Cc3ccc(O)cc3)n3cc(C(N)C(C)CC)nn3)CC2)nc(N2CCN(C(=O)C(Cc3ccc(O)cc3)n3cc(C(N)C(C)CC)nn3)CC2)n1 (stereo not given)	3	2	0	31	111	145*	146	28	112
CCNc1ccc(Br)cc(C(=O)/C=C/c2c(Cl)cccc2Cl)c1=O	11	-3	-1	2	82	47*[inhibitor]	80	-11	95
CCOc1cc(Br)c(C(C)NC(=O)c2cccnc2)cc1OCC (stereo not given)	-2	-3	-1	.	.	.	.	.	.
CCCN1CCN(CCCNC(=O)c2cc3c(s2)-c2c(C)cccc2OC3)CC1	0	2	0	12	106	133	.	.	.
